Data published in the M2OR odorant receptor database.
Substitutions are numbered along the chain they refer to.

How the values were obtained:
Conditions in all cases: stereoisomer not certain
[1] = tested on: T1, OR4K1 R304H
T1 sequence (whole entry): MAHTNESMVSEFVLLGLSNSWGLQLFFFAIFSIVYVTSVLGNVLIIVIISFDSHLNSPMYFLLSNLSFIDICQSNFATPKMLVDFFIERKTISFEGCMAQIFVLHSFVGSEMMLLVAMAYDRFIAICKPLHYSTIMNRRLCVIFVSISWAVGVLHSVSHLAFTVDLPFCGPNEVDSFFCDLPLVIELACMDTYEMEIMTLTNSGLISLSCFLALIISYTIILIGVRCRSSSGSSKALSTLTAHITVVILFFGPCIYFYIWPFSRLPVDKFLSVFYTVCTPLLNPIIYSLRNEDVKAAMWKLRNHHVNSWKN
How it was run: (§1)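 Whether a receptor–molecule pair is responsive (active) rests on the original authors' judgment that its measured signal was statistically different from baseline. Pairs without that judgment are non-responsive (inactive). Sources used varied assay methods, commonly transient luciferase assays in mammalian cell lines.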

[2] = target: T2, OR4K13 (Homo sapiens) (UniProt Q8NH42)
T2 sequence (whole entry): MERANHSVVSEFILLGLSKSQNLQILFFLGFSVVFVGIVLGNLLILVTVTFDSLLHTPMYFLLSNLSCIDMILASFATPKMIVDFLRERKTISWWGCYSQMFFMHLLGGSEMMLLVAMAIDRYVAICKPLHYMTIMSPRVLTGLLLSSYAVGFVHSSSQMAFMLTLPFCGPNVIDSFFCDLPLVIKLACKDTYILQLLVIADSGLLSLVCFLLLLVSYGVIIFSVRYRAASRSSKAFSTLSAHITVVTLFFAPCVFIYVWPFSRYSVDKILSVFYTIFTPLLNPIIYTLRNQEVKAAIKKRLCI
How it was run: as §1

[3] = target: T3, OR4K14 (Homo sapiens) (UniProt Q8NGD5)
T3 sequence (whole entry): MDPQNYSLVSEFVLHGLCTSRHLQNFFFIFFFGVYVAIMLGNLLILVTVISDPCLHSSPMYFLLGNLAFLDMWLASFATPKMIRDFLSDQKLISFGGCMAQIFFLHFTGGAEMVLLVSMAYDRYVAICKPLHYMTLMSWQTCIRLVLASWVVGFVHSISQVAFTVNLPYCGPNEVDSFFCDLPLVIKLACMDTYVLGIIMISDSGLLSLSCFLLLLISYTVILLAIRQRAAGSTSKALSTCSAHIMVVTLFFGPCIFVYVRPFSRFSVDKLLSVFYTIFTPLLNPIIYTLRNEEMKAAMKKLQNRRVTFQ
How it was run: as §1

[4] = target: T4, OR4K2 (Homo sapiens) (UniProt Q8NGD2)
T4 sequence (whole entry): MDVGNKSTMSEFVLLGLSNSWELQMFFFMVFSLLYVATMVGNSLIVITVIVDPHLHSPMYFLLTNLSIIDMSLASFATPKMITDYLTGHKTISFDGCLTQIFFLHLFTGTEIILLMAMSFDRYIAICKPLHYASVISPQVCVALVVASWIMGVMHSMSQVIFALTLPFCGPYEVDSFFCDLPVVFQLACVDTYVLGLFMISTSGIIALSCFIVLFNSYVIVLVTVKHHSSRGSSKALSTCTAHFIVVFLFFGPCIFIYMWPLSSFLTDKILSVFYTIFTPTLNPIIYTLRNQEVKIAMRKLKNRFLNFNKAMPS
How it was run: as §1

[5] = tested on: T5, OR4K2
T5 sequence (whole entry): T4 sequence (whole entry) with N307I
How it was run: as §1

[6] = target: T6, OR4K5 (Homo sapiens) (UniProt Q8NGD3)
T6 sequence (whole entry): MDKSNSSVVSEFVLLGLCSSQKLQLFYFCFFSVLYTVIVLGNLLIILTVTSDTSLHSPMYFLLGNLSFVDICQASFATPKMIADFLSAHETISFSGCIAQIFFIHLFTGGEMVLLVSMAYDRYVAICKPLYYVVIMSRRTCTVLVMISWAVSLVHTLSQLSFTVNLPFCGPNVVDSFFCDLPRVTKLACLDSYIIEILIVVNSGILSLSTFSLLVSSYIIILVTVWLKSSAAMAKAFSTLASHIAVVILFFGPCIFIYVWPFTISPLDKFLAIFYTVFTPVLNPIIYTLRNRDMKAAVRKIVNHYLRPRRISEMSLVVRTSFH
How it was run: as §1

[7] = tested on: T7, OR4KF
T7 sequence (whole entry): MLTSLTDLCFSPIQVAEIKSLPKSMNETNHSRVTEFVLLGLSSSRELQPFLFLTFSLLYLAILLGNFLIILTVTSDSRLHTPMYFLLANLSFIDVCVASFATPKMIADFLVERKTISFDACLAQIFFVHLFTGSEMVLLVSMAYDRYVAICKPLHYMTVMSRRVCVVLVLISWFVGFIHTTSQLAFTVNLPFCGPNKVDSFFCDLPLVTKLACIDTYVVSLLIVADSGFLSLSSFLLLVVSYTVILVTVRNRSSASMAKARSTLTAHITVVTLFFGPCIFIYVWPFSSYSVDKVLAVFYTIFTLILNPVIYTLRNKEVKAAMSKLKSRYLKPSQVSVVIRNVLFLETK
How it was run: as §1

[8] = tested on: T8, OR4KH
T8 sequence (whole entry): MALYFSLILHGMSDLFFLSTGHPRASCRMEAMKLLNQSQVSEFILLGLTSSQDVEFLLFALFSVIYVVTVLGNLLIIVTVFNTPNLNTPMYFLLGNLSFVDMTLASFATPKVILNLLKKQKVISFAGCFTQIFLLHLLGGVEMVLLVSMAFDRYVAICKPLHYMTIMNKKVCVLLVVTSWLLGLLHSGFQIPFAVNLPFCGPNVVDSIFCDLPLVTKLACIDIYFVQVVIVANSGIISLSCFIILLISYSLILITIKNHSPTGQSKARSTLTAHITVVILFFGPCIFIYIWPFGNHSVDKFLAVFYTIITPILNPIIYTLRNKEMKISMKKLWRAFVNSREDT
How it was run: as §1

[9] = target: T9, OR4L1 (Homo sapiens) (UniProt Q8NH43)
T9 sequence (whole entry): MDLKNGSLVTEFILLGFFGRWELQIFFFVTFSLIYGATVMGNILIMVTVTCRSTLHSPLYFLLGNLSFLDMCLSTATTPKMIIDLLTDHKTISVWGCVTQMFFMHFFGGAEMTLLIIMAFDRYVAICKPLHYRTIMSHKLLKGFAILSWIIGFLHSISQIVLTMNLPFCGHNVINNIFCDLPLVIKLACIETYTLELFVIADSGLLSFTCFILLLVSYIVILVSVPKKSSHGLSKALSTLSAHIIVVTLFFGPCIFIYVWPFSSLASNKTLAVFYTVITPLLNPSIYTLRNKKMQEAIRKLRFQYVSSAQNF
How it was run: as §1

[10] = tested on: T10, OR4L1
T10 sequence (whole entry): T9 sequence (whole entry) with R52S
How it was run: as §1

[11] = target: T11, OR4M1 (Homo sapiens) (UniProt Q8NGD0)
T11 sequence (whole entry): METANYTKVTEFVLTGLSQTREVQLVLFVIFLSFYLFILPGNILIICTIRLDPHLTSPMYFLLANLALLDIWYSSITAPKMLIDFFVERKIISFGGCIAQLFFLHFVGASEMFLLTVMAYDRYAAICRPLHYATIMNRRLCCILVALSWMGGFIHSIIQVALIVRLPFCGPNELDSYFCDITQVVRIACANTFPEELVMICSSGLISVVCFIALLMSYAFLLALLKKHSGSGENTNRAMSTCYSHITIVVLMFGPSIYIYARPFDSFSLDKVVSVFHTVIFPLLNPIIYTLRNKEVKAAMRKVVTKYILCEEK
How it was run: as §1

[12] = tested on: T12, OR4M1 H277N V279L L284H
T12 sequence (whole entry): T11 sequence (whole entry) with H277N, V279L, L284H
How it was run: as §1

[13] = target: T13, OR4M2 (Homo sapiens) (UniProt Q8NGB6)
T13 sequence (whole entry): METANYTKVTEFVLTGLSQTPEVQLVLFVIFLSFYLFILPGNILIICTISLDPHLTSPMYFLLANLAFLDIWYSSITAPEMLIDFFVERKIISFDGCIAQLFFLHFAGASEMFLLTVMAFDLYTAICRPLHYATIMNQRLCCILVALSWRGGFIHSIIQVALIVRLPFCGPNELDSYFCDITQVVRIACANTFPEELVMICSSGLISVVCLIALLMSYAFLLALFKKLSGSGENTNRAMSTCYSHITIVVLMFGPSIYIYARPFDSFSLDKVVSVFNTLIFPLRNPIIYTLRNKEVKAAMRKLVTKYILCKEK
How it was run: as §1

[14] = target: T14, OR4N2 (Homo sapiens) (UniProt Q8NGD1)
T14 sequence (whole entry): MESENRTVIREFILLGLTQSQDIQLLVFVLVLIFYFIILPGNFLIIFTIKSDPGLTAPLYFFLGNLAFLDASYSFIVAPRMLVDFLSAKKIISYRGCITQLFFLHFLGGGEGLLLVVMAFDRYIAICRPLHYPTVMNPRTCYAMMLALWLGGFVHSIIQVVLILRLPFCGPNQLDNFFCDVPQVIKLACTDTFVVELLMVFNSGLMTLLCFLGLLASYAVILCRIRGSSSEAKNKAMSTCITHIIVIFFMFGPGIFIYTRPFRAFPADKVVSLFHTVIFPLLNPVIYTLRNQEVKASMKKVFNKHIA
How it was run: as §1

[15] = tested on: T15, OR4N2 A57V I76T
T15 sequence (whole entry): T14 sequence (whole entry) with A57V, I76T
How it was run: as §1

[16] = tested on: T16, OR4N2 R260C F279L R290H
T16 sequence (whole entry): T14 sequence (whole entry) with R260C, F279L, R290H
How it was run: as §1

[17] = target: T17, OR4K15 (Homo sapiens) (UniProt Q8NH41)
T17 sequence (whole entry): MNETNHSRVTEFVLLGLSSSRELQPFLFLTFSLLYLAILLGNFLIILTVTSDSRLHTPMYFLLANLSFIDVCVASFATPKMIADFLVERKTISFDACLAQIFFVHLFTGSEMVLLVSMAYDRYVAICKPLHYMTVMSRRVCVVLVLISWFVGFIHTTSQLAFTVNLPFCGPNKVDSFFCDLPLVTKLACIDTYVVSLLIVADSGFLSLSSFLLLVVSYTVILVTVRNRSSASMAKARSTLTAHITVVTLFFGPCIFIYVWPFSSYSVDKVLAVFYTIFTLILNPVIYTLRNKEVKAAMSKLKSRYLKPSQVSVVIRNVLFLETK
How it was run: as §1

[18] = target: T18, OR4K17 (Homo sapiens) (UniProt Q8NGC6)
T18 sequence (whole entry): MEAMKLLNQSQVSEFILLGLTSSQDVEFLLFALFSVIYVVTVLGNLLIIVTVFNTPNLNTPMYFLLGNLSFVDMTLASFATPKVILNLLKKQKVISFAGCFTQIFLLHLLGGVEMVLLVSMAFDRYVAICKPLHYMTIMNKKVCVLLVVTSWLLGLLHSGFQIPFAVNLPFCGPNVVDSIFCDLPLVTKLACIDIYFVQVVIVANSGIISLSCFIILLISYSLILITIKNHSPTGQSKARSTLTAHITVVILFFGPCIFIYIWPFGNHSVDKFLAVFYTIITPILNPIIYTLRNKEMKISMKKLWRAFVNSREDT
How it was run: as §1

[19] = target: OR4K3 (Homo sapiens) (UniProt Q96R72)
Chain of OR4K3 (Homo sapiens) (Q96R72 whole entry): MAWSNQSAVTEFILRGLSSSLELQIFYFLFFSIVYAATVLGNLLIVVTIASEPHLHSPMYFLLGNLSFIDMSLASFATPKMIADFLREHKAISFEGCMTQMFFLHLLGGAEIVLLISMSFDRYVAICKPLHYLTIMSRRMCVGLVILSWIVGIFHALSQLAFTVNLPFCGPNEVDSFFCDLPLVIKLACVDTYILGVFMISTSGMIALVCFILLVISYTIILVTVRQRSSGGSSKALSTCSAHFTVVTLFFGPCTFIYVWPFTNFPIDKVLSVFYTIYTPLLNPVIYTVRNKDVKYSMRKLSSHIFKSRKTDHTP
How it was run: as §1

[20] = target: OR4M2B (Homo sapiens) (UniProt A0A0X1KG70)
Chain of OR4M2B (Homo sapiens) (A0A0X1KG70 whole entry): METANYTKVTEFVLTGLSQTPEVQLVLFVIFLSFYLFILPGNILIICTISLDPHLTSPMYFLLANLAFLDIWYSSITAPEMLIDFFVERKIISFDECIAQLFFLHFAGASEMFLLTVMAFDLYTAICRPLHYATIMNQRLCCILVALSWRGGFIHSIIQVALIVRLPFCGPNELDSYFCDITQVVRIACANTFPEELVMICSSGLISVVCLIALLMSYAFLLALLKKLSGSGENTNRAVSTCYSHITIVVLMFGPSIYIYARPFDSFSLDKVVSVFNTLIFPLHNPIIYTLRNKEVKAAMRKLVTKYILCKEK
How it was run: as §1

Measured: odorant receptor agonist call;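 also: active if original authors judged signal statistically different from baseline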

CCCC(S)CCOC(C)=O (configuration not stated)
not listed: [17] | [18] | [19] | [20]
inactive: all other assays above

CCC1OC(=O)C(O)=C1C (configuration not stated)
not listed: [17] | [18] | [19] | [20]
inactive: all other assays above

CC1=C(O)C(=O)OC1C (configuration not stated)
not listed: [17] | [18] | [19] | [20]
inactive: all other assays above

O=c1ccc2ccccc2o1
inactive: [14]

CCCCCC(=O)C(C)C(C)=O (configuration not stated)
inactive: [2] | [3] | [17] | [18] | [4] | [6] | [9] | [11] | [13] | [14]

CCC1OC(C)=C(O)C1=O (configuration not stated)
not listed: [17] | [18] | [19] | [20]
inactive: all other assays above

CCCCC(S)C(C)CO (configuration not stated)
inactive: [2] | [3] | [17] | [18] | [4] | [6] | [9] | [11] | [13] | [14]

CC(=O)c1c(C)c([N+](=O)[O-])c(C(C)(C)C)c([N+](=O)[O-])c1C
not listed: [1] | [5] | [7] | [8] | [10] | [12] | [15] | [16]
inactive: all other assays above

CCC(S)C(C)CO (configuration not stated)
inactive: [2] | [3] | [17] | [18] | [4] | [6] | [9] | [11] | [13] | [14]
